Bioassay records (PubChem BioAssay)
Bfl-1 A1 inh: inhibitors of the anti-apoptotic protein A1, read as caspase activation; AID 2462; caspase activation, % (no concentration beside the values); 330,000 tested, 0.066% active; MEF A1-2A-BIM cells, Caspase-Glo 3/7 luminescence, 3 h; percent of clofoctol response, vehicle zero;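 active = over half of replicate activation scores above 10%, or exactly half above 10 with the replicate mean above 10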
UPR XBP1 act: adaptive UPR (XBP1) activation; 330,000 tested, 0.33% active; CHO-XBP1 luciferase reporter, IRE1-XBP1 UPR activation, luminescence; percent of tunicamycin response, DMSO as zero; AID 463104; activation, % at 20 µM;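 active = versus positive control, 20 µM dose yields 30% or more activation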
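Material: CHO cell line with stable XBP1 luciferase reporter; buffer or medium: F12 medium containing 10% fetal bovine serum; compound: single point, 20 µM final compound, 1% DMSO; incubation: 6 h treatment, 37 °C; measured by: glow luminescence from Steady-Glo reagent; evaluation: activation, % of tunicamycin; control set: tunicamycin high, DMSO low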
CHOP inhibitor: CHOP inhibition in unfolded protein response; CHO-K1 CHOP-promoter luciferase, tunicamycin-induced, 15-18 h; inhibition, % at 10 µM; 220,000 tested, 3.8% active; AID 2732;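 active = compounds that reduced the stress-induced luciferase reporter signal by more than about 70% of percent inhibition, limit read from the data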
UPR CHOP act: apoptotic UPR (CHOP) activation. CHO-CHOP luciferase reporter, luminescence; percent of tunicamycin response over DMSO baseline. activation, % at 10 µM. 330,000 tested, 0.34% active;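 active = at 10 µM dose, activation of 40% or more, normalized to positive control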
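Assay system: CHO cells with stable CHOP pathway luciferase reporter; Buffer or medium: F12 plus 10% serum; Times: 16-18 h cell attachment, then 6 h compound exposure, 37 °C; Signal: luciferase luminescence; Read-out basis: percent activation relative to tunicamycin control; Control set: tunicamycin high control, DMSO low control.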
Numbers stand for hits; . = inactive; ? = inconclusive; / = not tested or not shown. The full list was thinned out, with hits kept by preference.

SMILES | Bfl-1 A1 inh | UPR XBP1 act | CHOP inhibitor | UPR CHOP act
CCOC(=O)C1CCCN(C(=O)c2cnn3c(C(F)F)cc(-c4ccc(C)cc4)nc23)C1 (stereo not drawn) | . | . | . | .
O=C(CN1CCN(c2ccccc2)CC1)Nc1ccccc1C(F)(F)F | . | . | 94.6 | .
CCOC(=O)c1cc2c(nc1C)-c1cc(Cl)cc(Cl)c1OC2O (stereo not drawn) | . | . | 88.7 | .
COc1cc(C)nc(N2CCCC(C(=O)Nc3ccccc3Br)C2)n1 (stereo not drawn) | . | . | . | .
CCN(CC)c1nc(Oc2ccc(C(=O)OC)cc2)nc(N2CCOCC2)n1 | . | . | 85 | .
Cc1cccc(C)c1NC(=O)COc1ccc2c(C)c(Cc3ccccc3)c(=O)oc2c1C | ? | . | 96 | .
CCc1ccc(Nc2nc(N)nc(CSc3nnnn3-c3ccccc3)n2)cc1 | . | . | 88 | .
C=CCSc1nc(N)c(C(=O)Nc2ccccc2)cc1C#N | . | . | 70 | .
COCCN(CCOC)S(=O)(=O)c1ccc(C(=O)Nc2sc3c(c2C(N)=O)CCCCC3)cc1 | . | . | 82 | .
Cc1cccc(CN2C(=O)N/C(=C/c3ccc(C)s3)C2=O)c1 | . | . | 90 | .
COCC(=O)NCCc1nc2ccccc2[nH]1 | . | . | . | .
Cc1ccc(CNc2nc3ccccc3s2)s1 | . | . | 74 | .
CS(=O)(=O)N(CC(=O)N/N=C/c1cccc2c1OCCO2)c1ccccc1Br | . | . | . | .
O=C(Nc1ccc(Cl)cn1)c1ccc(COCC(F)(F)C(F)F)o1 | . | . | 96 | .
COC(=O)c1cn(Cc2c(C)cc(C)cc2C)nn1 | . | . | . | .
CC[C@@H](C)[C@H](CNC)NC[C@@H](Cc1cccc2ccccc12)NCCc1cccc(C(F)(F)F)c1 | . | . | / | .
O=C1/C(=C/N(C(=O)c2ccco2)c2ccc(Cl)cc2)Sc2ccccc21 | . | / | 88 | /
CC(C)NC(=O)NC(=O)CSc1nnc(COc2ccccc2Cl)o1 | . | . | . | .
N=c1n(CCCOc2ccc(F)cc2)c2ccccc2n1CC(N)=O | . | . | . | .
CCOC(=O)C1=C(N)c2ccccc2CC1C1CCCC1 (stereo not drawn) | . | . | 90.9 | .
O=C(N/N=C/c1ccc(OCc2ccc(F)cc2)cc1)c1ccccc1 | . | . | . | .
Brc1ccc(NCc2cccc3ccccc23)nc1 | . | . | 86.6 | .
CCOC(=O)C1CCN(c2nc3cc(OC)ccc3cc2C#N)CC1 | . | . | . | .
O=C(CSc1nnc(-c2ccccc2)c(-c2ccccc2)n1)N1CCOCC1 | . | . | 72.4 | .
CCOc1ccccc1NC(=O)CSc1nc2cc(O)ccc2c(=O)n1-c1ccc(OC)c(OC)c1 | . | . | / | .
SMILES | Bfl-1 A1 inh | UPR XBP1 act | CHOP inhibitor | UPR CHOP act
COc1ccc(CNc2nc3c(c(C(F)(F)F)n2)CCCCC3)cc1 | / | / | 90.1 | /
CC1Cc2ccccc2N1C(=O)Cc1cccs1 (stereo not drawn) | . | . | 71 | .
CCn1ncc(Br)c1C(=O)N(C)C12CC3CC(CC(C3)C1)C2 | ? | . | 87.1 | .
O=C(Nc1nc2ccccc2n1Cc1ccccc1)c1ccc(COc2ccccc2[N+](=O)[O-])o1 | . | . | . | .
COc1ccc(Cl)cc1C(=O)NNC(=O)c1cccc([N+](=O)[O-])c1 | . | . | . | .
O=C(COc1ccccc1)Nc1cccc2nsnc12 | . | . | 76.4 | .
Cn1c(=O)oc2cc(S(=O)(=O)NC3CCCCCCC3)ccc21 | . | . | . | .
N#C/C(=C\c1cn[nH]c1-c1ccccc1)C(=O)NC1CCCCCC1 | . | . | 72 | .
Cc1c(Cc2ccccc2)c(=O)oc2c(C)c(OCC(=O)Nc3ccc(C#N)cc3)ccc12 | ? | . | . | .
C=C(C)COc1ccc2c(C)c(C)c(=O)oc2c1OCC(=C)C | . | . | . | .
O=C(c1ccco1)N1C(=O)c2cccc3c(S(=O)(=O)N4CCCC4)ccc1c23 | . | . | 74.2 | .
COc1cccc(NC(=O)CCN2C(=O)c3cccc([N+](=O)[O-])c3C2=O)c1 | . | . | / | .
Cc1onc(-c2ccccc2)c1C(=O)Nc1nnc(COc2ccc(Cl)cc2)s1 | . | . | 89 | .
CCc1cc(-c2nc(N)ncc2-c2csc(C)n2)c(O)cc1OC | . | . | . | .
CC(C)c1ccc(OCCCCCN2CCOCC2)cc1 | . | . | / | .
CCOC(=O)C1CCN(S(=O)(=O)c2ccc(Br)c(OCC)c2)CC1 | . | . | 87.6 | .
Cc1ccccc1OCC(O)CN1CCN(CCN2C(=O)c3cccc4cccc(c34)C2=O)CC1 (stereo not drawn) | . | . | . | .
CCN1C(=O)CSC1=Nc1ccc(C(=O)O)cc1 | . | . | / | .
O=C(Nc1ccc(-c2nc3ccccc3o2)c(O)c1)c1cc(-n2cnnc2)ccc1Cl | . | . | 92 | .
COc1ccc(N=Cc2nc(-c3ccccc3)oc2OC(C)=O)cc1 | . | . | . | .
O=C(C[n+]1ccccc1)Nc1nc2ccccc2s1 | . | . | . | .
CCOc1ccc(-c2ccc(/C=C3/C(=N)N4C(C)=CSC4=NC3=O)o2)c([N+](=O)[O-])c1 | . | . | 88 | .
O=C(NCCCN1CCCC1=O)c1ccc([N+](=O)[O-])s1 | . | . | / | .
C/C(=N\N=C(/C)c1cccc(N)c1)c1cccc(N)c1 | . | . | / | .
CCN(C(=O)COC(=O)CCOc1ccccc1)c1c(N)n(Cc2ccccc2)c(=O)[nH]c1=O | . | . | / | .
SMILES | Bfl-1 A1 inh | UPR XBP1 act | CHOP inhibitor | UPR CHOP act
Cc1nc([N+](=O)[O-])c(Br)n1Cc1ccccc1 | . | . | . | .
O=C(c1ccccn1)c1cc2ccccc2n1S(=O)(=O)c1ccccc1 | . | . | . | .
Cc1ccn2c(NC3CCCC3)c(-c3ccccn3)nc2c1 | . | . | . | .
C/C(=C\C(=O)c1ccc(C)cc1)Nc1cccc(O)c1 | . | . | 94 | .
CCCN(CC(=O)Nc1ccccc1Br)CC(=O)Nc1ccc(F)c(F)c1F | . | . | . | .
Cc1c(NC(=S)N/N=C/c2ccc([N+](=O)[O-])cc2O)c(=O)n(-c2ccccc2)n1C | . | . | . | .
O=C(CSc1nc2ccccc2c(=O)n1Cc1ccc(F)cc1)NCc1cccs1 | . | . | 82 | .
COc1ccc(/C=C/c2ccc(=O)n(Cc3ccccc3)n2)cc1 | . | . | . | .
COc1ccc(OCC(=O)c2c[nH]c3ccccc23)cc1 | . | . | . | .
C/C=C/CSc1nc2c(c(=O)[nH]c(=O)n2C)n1Cc1ccc(C)cc1 | . | . | 86.0 | .
CCCc1nc(SC2CCCC2)c2c(=O)n(C)c(=O)n(C)c2n1 | . | . | 75 | .
Cn1c(=O)c2c(SCc3ccccn3)nc(CC(C)(C)C)nc2n(C)c1=O | . | . | 74 | .
